Measurements reported in ChEMBL document CHEMBL4138313 (J Med Chem, 2018).
pEC50, pIC50: −log10 of the molar value. Active and inactive are the calls of the source. No cut-off for these calls is given here.

Columns and labels:
[1] = Safety index, ratio compound EC50 to olaparib EC50 for BRCA1 deficient human UWB1.289 cells; type: ADME; conditions: BRCA1-deficient UWB1.289 cells, read-out: Ratio EC50
Summary of the method: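 UWB1.289 cells were grown in 1:1 MEGM (bullet kit) and RPMI 1640 with 10% FBS and 1% pen/strep, at 37 °C, 5% CO2 and 15% O2. Cells were seeded at 1,000 cells/well and dosed after 24 h at 100–0.016 µM for 4–7 days. Viability was read by CellTiter-Glo luminescence and normalised to the vehicle mean.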

[2] = biological target: T1, Poly [ADP-ribose] polymerase tankyrase-1 (Homo sapiens, UniProt O95271); experiment: Inhibition of human N-terminal GST-tagged TNKS1 (1001 to 1327 residues) expressed in baculovirus infected sf9 cells using histone as substrate after 1 hr by streptavidin-horseradish peroxidase-based luminescence assay
T1 sequence (O95271 whole entry): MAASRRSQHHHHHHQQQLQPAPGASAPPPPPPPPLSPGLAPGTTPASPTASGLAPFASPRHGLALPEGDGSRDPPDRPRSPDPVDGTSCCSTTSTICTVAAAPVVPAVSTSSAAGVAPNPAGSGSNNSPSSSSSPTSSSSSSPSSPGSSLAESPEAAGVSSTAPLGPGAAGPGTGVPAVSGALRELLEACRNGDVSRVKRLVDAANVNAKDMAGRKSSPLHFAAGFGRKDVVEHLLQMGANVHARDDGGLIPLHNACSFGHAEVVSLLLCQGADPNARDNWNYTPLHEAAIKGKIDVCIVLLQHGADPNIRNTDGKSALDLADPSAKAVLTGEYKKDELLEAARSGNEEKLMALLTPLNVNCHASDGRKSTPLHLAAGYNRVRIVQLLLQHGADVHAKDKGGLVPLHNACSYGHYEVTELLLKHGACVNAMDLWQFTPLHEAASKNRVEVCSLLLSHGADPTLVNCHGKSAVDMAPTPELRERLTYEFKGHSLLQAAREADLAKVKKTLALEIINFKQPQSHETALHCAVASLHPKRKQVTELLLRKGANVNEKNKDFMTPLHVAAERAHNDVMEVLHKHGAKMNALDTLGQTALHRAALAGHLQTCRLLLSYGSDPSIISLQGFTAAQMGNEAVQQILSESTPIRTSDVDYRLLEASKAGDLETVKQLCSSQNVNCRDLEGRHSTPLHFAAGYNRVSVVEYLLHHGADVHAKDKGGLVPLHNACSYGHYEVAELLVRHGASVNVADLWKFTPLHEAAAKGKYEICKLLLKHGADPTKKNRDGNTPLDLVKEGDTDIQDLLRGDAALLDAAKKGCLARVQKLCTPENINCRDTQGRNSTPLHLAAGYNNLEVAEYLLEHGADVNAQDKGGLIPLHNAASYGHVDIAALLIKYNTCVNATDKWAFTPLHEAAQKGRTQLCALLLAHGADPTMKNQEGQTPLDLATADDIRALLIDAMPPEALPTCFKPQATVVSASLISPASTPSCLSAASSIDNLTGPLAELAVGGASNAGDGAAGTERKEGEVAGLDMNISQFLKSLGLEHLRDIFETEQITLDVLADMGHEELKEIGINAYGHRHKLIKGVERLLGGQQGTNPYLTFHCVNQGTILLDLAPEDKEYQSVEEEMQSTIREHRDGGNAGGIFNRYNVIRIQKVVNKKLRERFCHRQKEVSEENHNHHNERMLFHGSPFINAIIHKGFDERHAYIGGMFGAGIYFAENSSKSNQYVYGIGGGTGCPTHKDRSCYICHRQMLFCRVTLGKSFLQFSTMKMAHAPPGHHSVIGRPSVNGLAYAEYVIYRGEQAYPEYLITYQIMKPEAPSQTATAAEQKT

[3] = Cytotoxicity against human BRCA1-restored UWB1.289 cells assessed as reduction in cell viability after 4 to 7 days by cell-titer glo assay; type: cell-based
[4] = biological target: T2, Poly [ADP-ribose] polymerase tankyrase-2 (Homo sapiens, UniProt Q9H2K2); experiment: Inhibition of human N-terminal GST-tagged TNKS2 (667 to 1166 residues) expressed in baculovirus infected sf9 cells using histone as substrate after 1 hr by streptavidin-horseradish peroxidase-based luminescence assay
T2 sequence (Q9H2K2 whole entry): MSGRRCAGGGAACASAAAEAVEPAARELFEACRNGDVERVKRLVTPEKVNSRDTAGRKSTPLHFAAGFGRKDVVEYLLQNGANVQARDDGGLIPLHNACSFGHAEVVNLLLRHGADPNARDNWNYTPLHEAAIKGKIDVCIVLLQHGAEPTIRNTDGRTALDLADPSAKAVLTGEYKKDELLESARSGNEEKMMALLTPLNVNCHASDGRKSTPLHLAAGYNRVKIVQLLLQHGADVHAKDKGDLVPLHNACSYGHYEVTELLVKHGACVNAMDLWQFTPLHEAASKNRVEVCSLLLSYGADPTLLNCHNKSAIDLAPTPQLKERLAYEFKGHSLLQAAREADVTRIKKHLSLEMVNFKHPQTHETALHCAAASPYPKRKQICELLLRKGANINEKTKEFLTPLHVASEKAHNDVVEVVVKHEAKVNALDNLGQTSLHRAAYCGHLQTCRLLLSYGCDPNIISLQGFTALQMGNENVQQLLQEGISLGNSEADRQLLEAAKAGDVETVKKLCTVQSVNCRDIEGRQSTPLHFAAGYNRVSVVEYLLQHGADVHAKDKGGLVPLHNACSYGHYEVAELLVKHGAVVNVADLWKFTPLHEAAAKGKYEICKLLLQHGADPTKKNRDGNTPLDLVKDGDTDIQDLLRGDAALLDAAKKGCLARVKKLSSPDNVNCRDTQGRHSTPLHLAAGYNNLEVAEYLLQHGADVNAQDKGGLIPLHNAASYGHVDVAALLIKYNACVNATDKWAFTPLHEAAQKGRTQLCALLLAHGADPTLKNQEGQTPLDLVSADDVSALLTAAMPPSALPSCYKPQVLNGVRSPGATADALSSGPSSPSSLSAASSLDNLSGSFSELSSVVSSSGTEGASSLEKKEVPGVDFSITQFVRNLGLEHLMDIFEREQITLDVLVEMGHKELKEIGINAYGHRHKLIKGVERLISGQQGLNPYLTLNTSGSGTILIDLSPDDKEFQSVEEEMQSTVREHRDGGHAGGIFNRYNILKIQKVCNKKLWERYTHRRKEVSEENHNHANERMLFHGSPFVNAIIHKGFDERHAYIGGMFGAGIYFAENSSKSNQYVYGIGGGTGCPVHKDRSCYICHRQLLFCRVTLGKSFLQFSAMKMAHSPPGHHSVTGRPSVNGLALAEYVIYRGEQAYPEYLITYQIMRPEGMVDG

[5] = Cytotoxicity against human BRCA1-deficient UWB1.289 cells assessed as reduction in cell viability after 4 to 7 days by cell-titer glo assay; type: cell-based
MEF [6] = experiment: Cytotoxicity against mouse PARP1 deficient MEF cells assessed as reduction in cell viability after 4 to 7 days by cell-titer glo assay; type: cell-based
MEF [7] = experiment: Cytotoxicity against mouse wild type MEF cells assessed as reduction in cell viability after 4 to 7 days by cell-titer glo assay; type: cell-based
MEF [8] = experiment: Cytotoxicity against mouse PARP2 deficient MEF cells expressing PARP1 assessed as reduction in cell viability after 4 to 7 days by cell-titer glo assay; type: cell-based
[9] = biological target: T3, Poly [ADP-ribose] polymerase tankyrase-2 (Homo sapiens) (UniProt Q9H2K2); experiment: Inhibition of human N-terminal GST-tagged TNKS2 (667 to 1166 residues) expressed in baculovirus infected sf9 cells at 10 uM using histone as substrate after 1 hr by streptavidin-horseradish peroxidase-based luminescence assay
T3 sequence (whole entry): T2 sequence (Q9H2K2 whole entry)
Summary of the method: (§1)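 Run by an outside contractor using PARP or TNKS kit protocols, in duplicate, at room temperature for 1 h in histone-coated wells. The Tris·HCl pH 8.0 reaction buffer held NAD+, biotinylated NAD+, activated DNA, enzyme and compound. Streptavidin-HRP was then added for 30 min at room temperature, followed by developer reagents and a luminescence read.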

[10] = biological target: T4, Poly [ADP-ribose] polymerase 1 (Homo sapiens, UniProt P09874); experiment: Binding affinity to PARP1 in human OVCAR8 cells assessed as reduction in [125I]-KX1 binding by gamma counting analysis; type: cell-based
[11] = biological target: T4, Poly [ADP-ribose] polymerase 1; experiment: Inhibition of PARP1 (unknown origin) at 10 uM; summary of the method: as §1
[12] = Cytotoxicity against human OVCAR8 cells assessed as cell survival at 10 uM after 4 to 7 days by cell-titer glo assay; type: cell-based, OVCAR-8; conditions: OVCAR8 cells, read-out: Activity
MEF [13] = experiment: Cytotoxicity against mouse PARP1 deficient MEF cells assessed as reduction in cell viability at 0.016 to 100 uM after 4 to 7 days by cell-titer glo assay; type: cell-based
Summary of the method: (§2)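 Cells kept at 37 °C, 5% CO2, 15% O2 in RPMI 1640 with 10% FBS and 1% penicillin/streptomycin. Seeded at 1,000 cells/well and dosed 24 h later at 100–0.016 µM. Exposure lasted 4–7 days, then viability was read by CellTiter Glo luminescence. Signal was normalized to percent survival against the mean of vehicle controls. Three repeat experiments.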

MEF [14] = experiment: Cytotoxicity against mouse wild type MEF cells assessed as reduction in cell viability at 0.016 to 100 uM after 4 to 7 days by cell-titer glo assay; type: cell-based; summary of the method: as §2

T4 sequence (P09874 whole entry): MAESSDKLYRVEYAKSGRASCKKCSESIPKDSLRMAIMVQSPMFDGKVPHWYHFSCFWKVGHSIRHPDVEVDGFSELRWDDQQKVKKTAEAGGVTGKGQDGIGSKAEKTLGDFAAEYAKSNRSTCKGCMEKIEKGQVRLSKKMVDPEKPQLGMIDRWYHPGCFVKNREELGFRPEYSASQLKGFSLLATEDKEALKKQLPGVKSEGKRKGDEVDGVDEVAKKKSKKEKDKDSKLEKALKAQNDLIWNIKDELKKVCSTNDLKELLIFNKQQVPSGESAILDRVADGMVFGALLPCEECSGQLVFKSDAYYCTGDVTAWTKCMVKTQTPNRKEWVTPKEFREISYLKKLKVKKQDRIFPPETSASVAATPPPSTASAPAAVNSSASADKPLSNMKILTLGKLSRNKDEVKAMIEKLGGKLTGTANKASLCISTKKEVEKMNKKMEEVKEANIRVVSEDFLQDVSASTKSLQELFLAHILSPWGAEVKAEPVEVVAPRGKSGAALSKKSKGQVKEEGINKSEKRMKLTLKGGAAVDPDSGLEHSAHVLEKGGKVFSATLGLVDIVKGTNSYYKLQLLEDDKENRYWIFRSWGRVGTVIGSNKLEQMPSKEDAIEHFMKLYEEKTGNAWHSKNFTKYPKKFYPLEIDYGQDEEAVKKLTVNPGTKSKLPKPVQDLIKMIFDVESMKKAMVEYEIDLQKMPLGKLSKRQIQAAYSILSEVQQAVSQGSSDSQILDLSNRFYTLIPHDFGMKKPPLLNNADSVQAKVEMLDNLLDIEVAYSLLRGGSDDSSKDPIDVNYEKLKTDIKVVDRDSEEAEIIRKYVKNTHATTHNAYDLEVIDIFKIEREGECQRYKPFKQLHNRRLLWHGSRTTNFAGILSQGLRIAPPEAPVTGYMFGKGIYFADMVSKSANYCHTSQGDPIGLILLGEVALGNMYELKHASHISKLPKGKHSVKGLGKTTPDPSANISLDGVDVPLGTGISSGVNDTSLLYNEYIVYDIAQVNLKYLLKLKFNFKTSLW

| pIC50 [2] | pIC50 [4] | inhibition [9] | pIC50 [10] | inhibition [11] | SMILES | selectivity ratio [1] | pEC50 [3] | pEC50 [5] | pEC50 (MEF [6]) | pEC50 (MEF [7]) | pEC50 (MEF [8]) | viability at 10 µM [12] [%] | Activity (MEF [13]) [%] | Activity (MEF [14]) [%] |
| --- | --- | --- | --- | --- | --- | --- | --- | --- | --- | --- | --- | --- | --- | --- |
| 6.00 | 6.24 | Active | – | – | CC(C)(C)OC(=O)N1CCC2(CCN(C(=O)c3cc(Cc4n[nH]c(=O)c5ccccc45)ccc3F)C2)C1 (stereo unspecified) | 20 to 40 | 5.13 | 5.38 | 4.33 | 4.76 | 4.63 | – | – | – |
| 5.52 | 6.02 | Active | 5.96 | – | CC(C)(C)OC(=O)N1CCC2(CC1)CCN(C(=O)c1cc(Cc3n[nH]c(=O)c4ccccc34)ccc1F)C2 | 20 to 40 | 5.21 | 5.08 | 4.34 | 5.03 | 4.50 | – | – | – |
| 5.24 | 5.55 | Active | – | – | CC(C)(C)OC(=O)N1CCC2(CC1)CCN(C(=O)c1cc(Cc3n[nH]c(=O)c4ccccc34)ccc1F)CC2 | 20 to 40 | 5.40 | 5.57 | 4.36 | 4.77 | 4.72 | – | – | – |
| – | – | – | – | Active | O=C(c1cc(Cc2n[nH]c(=O)c3ccccc23)ccc1F)N1CC2(C1)CN(C(=O)C1CC1)C2 | 7 | 4.92 | 5.82 | – | – | 4.22 | 80 | < 50 | < 50 |
